Results: the RNAGym collection of RNA variant scans (doi:10.1101/gad.245936.114)
Variants at the floor of the assay were thinned out.

B1: tRNA (parent)
chain: CUCUCGGUAGCCAAGUUGGUUUAAGGCGCAAGACUUUAAUUUAUCACUACGAAAUCUUGAGAUCGGGCGUUCGACUCGCCCCCGGGAGAUUUUUUCCUCGAGCAA

Variants of: B1
Assay: nonsense suppression (GFP-seq) (ratio to wild type); higher = more function; SUP4oc tRNA, yeast GFP reporter sort-seq
Outline: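 Yeast carrying genome-integrated SUP4oc tRNA variants from a library with ~3% random mutations were grown in raffinose/galactose medium with 80 mg/L adenine. Each strain also carried a galactose-driven GFP ochre reporter and RFP. Cells were sorted into GFP/RFP bins, and each bin was Illumina-sequenced (phred ≥30). Nonsense suppression (GFPSEQ) is the bin median GFP/RFP, weighted by each variant's estimated cell share per bin, relative to wild-type SUP4oc; variants needed ≥100 reads and ≥30 cells.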

| Variant | nonsense suppression |
| --- | --- |
| A14G G18A U21C A30G A33G C79A C82A A89U | ≤ 0.026 |
| A14U G84A | ≤ 0.026 |
| A13U C79U | 0.175 |
| A14U U16C U58A G61U C72U | ≤ 0.026 |
| G15A G59C A87C | ≤ 0.026 |
| A13U G67A | 0.0502 |
| G15C C27G A31C | ≤ 0.026 |
| A13U A31G | 1.22 |
| A13U A31U | 0.193 |
| U16A G18U A24C U58G | ≤ 0.026 |
| A14G U16G C64U | ≤ 0.026 |
| A13C U55C | 0.827 |
| G15C G69U G73C | ≤ 0.026 |
| U16C C83U | 0.5 |
| U16C U17C G18A G67A | ≤ 0.026 |
| U16C U21C | 1.03 |
| G15A A24C | 0.0467 |
| U16G A24U | 0.221 |
| A13U C64U | 0.0285 |
| A13C G61A | 0.852 |
| G15C U22G A23C | ≤ 0.026 |
| A13U U16A G85U | 0.173 |
| A13U A30U | 0.0763 |
| A13C G67A | 0.0799 |

| Variant | nonsense suppression |
| --- | --- |
| A14G C29U | 0.0832 |
| U16A G28A | 1.11 |
| G15U C68U G78C C82G G84A | ≤ 0.026 |
| A14G G19A A31U G66C A74C G78U | ≤ 0.026 |
| A13U C29U C81U | 0.0757 |
| G15A U21C C34G U35G U58A | ≤ 0.026 |
| A13U U57A G65A | ≤ 0.026 |
| A13U U20A | 0.189 |
| U16C C82G | ≤ 0.026 |
| A14C G59C G85A | ≤ 0.026 |
| G15C C34A C82G | 0.816 |
| G15C U22C G28C | ≤ 0.026 |
| G15U G18A U58C G85U | ≤ 0.026 |
| U16G A30G C64G | ≤ 0.026 |
| A14U U63A | 0.0439 |
| A14G A33G G69C | ≤ 0.026 |
| A13U C29U | 0.751 |
| A13C G18U G26A A31U | ≤ 0.026 |
| A14U G25U A30C G65C | ≤ 0.026 |
| U16A G65A G66A | ≤ 0.026 |
| A13G A87G | 0.14 |
| A13U C27U | 0.209 |
| A13G A24U | 0.0411 |
| A13U U21A | 0.803 |

| Variant | nonsense suppression |
| --- | --- |
| A13U U21G | 0.763 |
| A14C G59U | ≤ 0.026 |
| A13U G15A G73U | ≤ 0.026 |
| A14G G78A | 0.0272 |
| A13U A54U | 0.728 |
| A13C U17C U22G G85A | 0.81 |
| A13C U16C | 1.12 |
| A13C U16A | 1.17 |
| A13C G78A | 0.208 |
| G15C C56A | ≤ 0.026 |
| G15A G28A C75A | 0.24 |
| U16A A30G | 0.312 |
| A13U G85A | 1.2 |
| A13U C77U | 0.0452 |
| A13G G85A | 0.214 |
| A13U C27U G85A | 0.22 |
| G15U U70A G85U | ≤ 0.026 |
| A14C C56G C72G G86A | ≤ 0.026 |
| A13G C64G | ≤ 0.026 |
| A13C G18C G26U G61C | ≤ 0.026 |
| U16A G73A | 0.63 |
| A13U A14C U35A A60C C72U | ≤ 0.026 |
| A14U U71A | ≤ 0.026 |
| A13G C82A | ≤ 0.026 |

| Variant | nonsense suppression |
| --- | --- |
| U16G A23G | 0.129 |
| A14C C68G | ≤ 0.026 |
| U16A G59A | 0.32 |
| A14C C82U | ≤ 0.026 |
| G15U G19A A54U A62G C79A | ≤ 0.026 |
| A13U G15A | 0.046 |
| A13C G61A C75G | 0.761 |
| A14U C27A G78C A87C | ≤ 0.026 |
| A14G U17A G25A C29U U63G | ≤ 0.026 |
| A14C G59A U70G | ≤ 0.026 |
| A13U G28C | 0.227 |
| A13G C29A | 0.03 |
| U16A U76C | 1.19 |
| G15U U71A C82G | ≤ 0.026 |
| A14C U63G A87C | ≤ 0.026 |
| A13U U71A | ≤ 0.026 |
| U16C U21G A31G G32C G69A U71C C75A G86A | ≤ 0.026 |
| G15U C68G | ≤ 0.026 |
| A13G C75U | 0.305 |
| A13G C75A | 0.71 |
| U16C U55C | 0.769 |
| A14G A60G | 0.0456 |
| G15C G25U | ≤ 0.026 |
| A13C U21A | 1.19 |

| Variant | nonsense suppression |
| --- | --- |
| A13C U21C | 1.17 |
| G15U U70G | ≤ 0.026 |
| A14G A30C G61C A74U | ≤ 0.026 |
| U16A A62G U76G | ≤ 0.026 |
| A14G G19C C29A C56A G88C | ≤ 0.026 |
| A14C C29U | ≤ 0.026 |
| A13U U16C U63G | 0.18 |
| A13U C75A | 0.866 |
| A13U C75U | 1.22 |
| U16C G61U G73A | 0.438 |
| G15U A24G G86C | ≤ 0.026 |
| U16C G73A | 1.22 |
| A14U G18U A23U C27G | ≤ 0.026 |
| A14C C56A C81G | ≤ 0.026 |
| A13C U57A G66A | ≤ 0.026 |
| U16A U22G C79U | 0.208 |
| A14U G85U G88U | ≤ 0.026 |
| A13C C75U G85U | 0.333 |
| A13U G86A | 0.0315 |
| A13G G84C | ≤ 0.026 |
| U16A G85A | 1.03 |
| A13G C68U | 0.146 |
| G15A C68U | 0.0272 |
| A14C G65C C80G A87C | ≤ 0.026 |

| Variant | nonsense suppression |
| --- | --- |
| A13C C77U | 0.0493 |
| G15A A31U U35C U76G C83U | ≤ 0.026 |
| A13G A30G | 0.105 |
| A14U G18C C80U | ≤ 0.026 |
| A14U G66A | ≤ 0.026 |
| G15C A33U G61A | ≤ 0.026 |
| G15A G61C | 0.034 |
| G15A C80U | 0.167 |
| U16A C34G U63C C77G G86C | ≤ 0.026 |
| G15A G26U U55A | ≤ 0.026 |
| A13C G18C U20G A31U | 0.134 |
| A13U A24U | 0.863 |
| A13U A24G | 0.96 |
| A13C U63C | 0.848 |
| A13C U63A | 1.17 |
| G15A | 0.188 |
| A13G G59U | ≤ 0.026 |
| A14C C68U G88A | ≤ 0.026 |
| A13C U17G C82U | 0.142 |
| G15A U16A | 0.0275 |
| U16A U20C | 0.193 |
| U16A U20G | 1.11 |
| A13U G69A | 0.072 |
| A13U G69C | 0.0304 |

| Variant | nonsense suppression |
| --- | --- |
| U16C C68U | 1.03 |
| U16C A54C | 1.22 |
| A14U G15C A60C C79U | ≤ 0.026 |
| G15A U57C G59C G78A | ≤ 0.026 |
| U16G A54U | 1.18 |
| A13C U76A | 0.282 |
| A13G U21G | 0.026 |
| A13G U21C | 0.211 |
| G15A A31G | 0.0274 |
| G15U U21A U55G | ≤ 0.026 |
| U16C C83G G86A A87G | ≤ 0.026 |
| A14U U21A A24G A31C C56G G88A | ≤ 0.026 |
| A13C G61U A87C | ≤ 0.026 |
| G15U C29U | ≤ 0.026 |
| G15U U20C | 0.0275 |
| A14G G86U | ≤ 0.026 |
| G15C G28U A62C G86C | ≤ 0.026 |
| A14G G61C | 0.0278 |
| A13C G66C | ≤ 0.026 |
| A14C U20G | ≤ 0.026 |
| A14G A74C | ≤ 0.026 |
| G15A U76C | 0.0394 |
| U16C U63C C79U | 0.0784 |
